Rows were chosen to be rich in hits. Some 3.1% of all compounds tested hit in one or more screens of this group.
SENP8 block-1 = SENP8 (human) protease inhibition. 0.64% of 360,000 active. inhibition, % at 20 µM. recombinant SENP8, Nedd8 substrate fluorescence; in the data active = inhibition mostly above about 40%, no sharp cut-off; inactive = mostly below about 27%
SENP8 block-2 = SENP8 protease inhibition; inhibition, % at 10 µM; 1.2% of 330,000 active; Q96LD8; purified SENP8, Z-RLRGG-aminoluciferin cleavage, luminescence; in the data active = inhibition above about 50%
Apaf1 inhib = inhibitors of human Apaf-1 apoptosome; reconstituted apoptosome caspase-3 activity, DEVD-Rh110 fluorescence; 0.71% of 330,000 active; AID 489030; O14727; inhibition, % at 20 µM; active = inhibition of at least 40% at 20 µM;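 also: plate controls were DMSO wells for no effect and DEVD-CHO caspase inhibitor wells for full effect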
Target sequence (O14727 whole entry, looked up): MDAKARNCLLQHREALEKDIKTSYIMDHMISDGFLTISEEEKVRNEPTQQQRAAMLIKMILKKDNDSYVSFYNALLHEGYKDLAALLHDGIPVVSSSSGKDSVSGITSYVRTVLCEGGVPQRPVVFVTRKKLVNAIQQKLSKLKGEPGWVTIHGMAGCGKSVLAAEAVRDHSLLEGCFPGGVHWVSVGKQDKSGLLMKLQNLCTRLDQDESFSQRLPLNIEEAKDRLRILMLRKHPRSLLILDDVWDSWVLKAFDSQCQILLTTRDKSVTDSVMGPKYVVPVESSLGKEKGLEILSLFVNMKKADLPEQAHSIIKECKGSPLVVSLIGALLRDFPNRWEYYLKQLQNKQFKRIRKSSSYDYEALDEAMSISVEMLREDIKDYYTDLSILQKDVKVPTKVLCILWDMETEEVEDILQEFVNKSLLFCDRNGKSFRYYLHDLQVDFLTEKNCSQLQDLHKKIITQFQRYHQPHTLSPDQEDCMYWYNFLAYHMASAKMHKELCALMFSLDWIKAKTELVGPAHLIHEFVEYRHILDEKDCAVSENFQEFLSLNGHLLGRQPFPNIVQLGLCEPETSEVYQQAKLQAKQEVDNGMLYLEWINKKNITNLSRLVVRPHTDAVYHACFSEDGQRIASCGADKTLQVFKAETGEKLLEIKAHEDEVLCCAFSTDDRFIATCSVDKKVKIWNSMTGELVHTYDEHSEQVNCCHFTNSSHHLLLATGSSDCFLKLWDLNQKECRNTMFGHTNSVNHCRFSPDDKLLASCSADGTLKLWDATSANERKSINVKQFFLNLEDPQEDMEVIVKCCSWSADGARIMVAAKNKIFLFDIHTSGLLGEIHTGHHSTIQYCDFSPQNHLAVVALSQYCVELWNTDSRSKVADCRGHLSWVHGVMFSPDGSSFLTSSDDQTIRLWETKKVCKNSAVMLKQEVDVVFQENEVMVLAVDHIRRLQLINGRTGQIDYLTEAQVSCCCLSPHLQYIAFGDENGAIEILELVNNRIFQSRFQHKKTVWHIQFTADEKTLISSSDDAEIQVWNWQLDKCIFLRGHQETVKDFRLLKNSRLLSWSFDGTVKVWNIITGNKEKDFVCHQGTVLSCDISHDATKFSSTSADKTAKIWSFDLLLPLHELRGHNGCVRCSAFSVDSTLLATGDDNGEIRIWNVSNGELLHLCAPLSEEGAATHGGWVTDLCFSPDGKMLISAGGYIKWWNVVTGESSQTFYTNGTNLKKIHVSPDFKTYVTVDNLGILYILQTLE
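Material: biochemical Apaf-1 apoptosome reconstitution. Medium: Hepes buffer, pH 7.5. Also added: cytochrome c activation, bis-DEVD rhodamine 110 substrate. Timing: 30 min compound preincubation, 50 min activation, room temperature. Measured by: rhodamine 110 fluorescence at Ex 480/Em 540 nm.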
UBC13 inh = blocks human UBC13 polyubiquitin chain formation; 0.47% of 330,000 active; inhibition, % at 20 µM; AID 485273; P61088; TR-FRET; in the data active = inhibition above about 45%, passing the limit was not always enough
SENP6 block = SENP6 protease inhibition; Recombinant SENP6 catalytic domain, aminoluciferin luminescence; inhibition, % at 10 µM; 1.8% of 330,000 active; AID 2599;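 active = inhibition above about 50% at the single tested dose, limit read from the data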;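 also: plate controls were DMSO wells with enzyme for no effect and DMSO wells lacking enzyme for full effect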
SENP7 inh = SENP7 protease inhibition; Q9BQF6; recombinant SENP7, Z-RLRGG-aminoluciferin luminescence, 40 min; inhibition, % at 5 µM; 1.5% of 330,000 active; AID 434973;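 active = inhibition above about 50% at the single test dose, limit read from the data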;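 also: plate controls were DMSO with enzyme for no effect and no enzyme buffer wells for full effect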
Apaf-1 inh conf = confirmation of Apaf-1 inhibitors | shares compounds with Apaf1 inhib | 25% of 1,800 active | reconstituted apoptosome, caspase-3 DEVD-Rh110 fluorescence | inhibition, % at 20 µM | AID 504614;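 active = mean inhibition of at least 40% at 20 µM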;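 also: plate controls were DMSO wells for no effect and DEVD-CHO caspase inhibitor control wells for full effect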
Rh110 quench = counter-screen for Apaf-1 inhibitors: fluorescence interference | shares compounds with Apaf1 inhib | Rh110 fluorescence interference, quenched caspase reaction | activation (fluorescence interference), % at 20 µM | 1,800 tested, under 10 active | AID 504615;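 active = signal rise of 40% or more at 20 µM, treated as a fluorescence artifact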
Apaf1 inh interf = Apaf-1 inhibitor counter-screen fluorescence artifact | 460 tested, under 10 active | fluorescence interference counterscreen, Apaf-1 assay format | shares compounds with Apaf1 inhib | IC50, µM | AID 588538; call rule not given here
Starred values were filed as active, the others as inactive.

What do the screens show for `CN(C)c1ccc(N/C=C/C(=O)C(C)(C)C)cc1`?
SENP8 block-1: -46.2; SENP8 block-2: -6.9; Apaf1 inhib: 53.4*; UBC13 inh: -17.7; SENP6 block: -8.8; SENP7 inh: -9.2; Apaf-1 inh conf: -2.9; Rh110 quench: -2.6

How did c1cc2c3c(cccc3c1)NC1(CCCCCC1)N2 do in these assays?
SENP8 block-1: 13.5; SENP8 block-2: 25.4; Apaf1 inhib: 49.0*; UBC13 inh: -27.9; SENP6 block: 48.2; SENP7 inh: 24.9; Apaf-1 inh conf: 57.4*; Rh110 quench: -3.7; Apaf1 inh interf: >100

Results for O=C(NCCc1ccccc1)c1ccccc1SCC(=O)N1CCCC1 ?
SENP8 block-1: -7.8; SENP8 block-2: -4.7; Apaf1 inhib: 60.3*; UBC13 inh: 31.1; SENP6 block: 2.4; SENP7 inh: 3.4; Apaf-1 inh conf: 36.0; Rh110 quench: 2.1

What do the screens show for `O=C1CCc2ccc(OCCCCN3CCN(c4cccc(Cl)c4Cl)CC3)cc2N1`?
SENP8 block-1: 8.9; SENP8 block-2: 5.1; Apaf1 inhib: 42.6*; UBC13 inh: 35.4; SENP6 block: 13.3; SENP7 inh: 7.9; Apaf-1 inh conf: 17.9; Rh110 quench: 8.1

How did CCCCN(C)c1c(C)nc2ccc(C(=O)NCCOc3ccc(OC)cc3)cn12 do in these assays?
SENP8 block-1: 11.6

How did CC(=O)[C@]1(O)Cc2c(O)c3c(c(O)c2[C@@H](O[C@H]2C[C@H](N)[C@H](O)[C@H](C)O2)C1)C(=O)c1ccccc1C3=O do in these assays?
SENP8 block-2: 13.1; Apaf1 inhib: 46.6*; UBC13 inh: -406.1; SENP6 block: 8.9; SENP7 inh: 0.9; Apaf-1 inh conf: 15.2; Rh110 quench: -32.1

How did CN1CCN(S(=O)(=O)c2cccc(C(=O)Oc3ccc(C(C)(C)C)cc3)c2)CC1 do in these assays?
SENP8 block-1: 11.9; SENP8 block-2: 1.9; Apaf1 inhib: 40.0; UBC13 inh: 5.2; SENP6 block: -15.7; SENP7 inh: 9.9; Apaf-1 inh conf: 14.9; Rh110 quench: 5.8

What do the screens show for `CCC1(CC)Cc2ccccc2-c2nc(NN)[nH]c(=O)c21`?
SENP8 block-1: -467.8; SENP8 block-2: 5.4; Apaf1 inhib: -10.8; UBC13 inh: 2.0; SENP6 block: -13.8; SENP7 inh: 2.9

Results for CCOC(=O)c1cc(OCC)c2c(ccc3cc(OC)ccc32)n1 ?
SENP8 block-1: -474.4

How did CCN(c1ccccc1)S(=O)(=O)c1ccc(Cl)c(NC(=O)Nc2ccc(Cl)cc2C#N)c1 do in these assays?
SENP8 block-1: -21.8; SENP8 block-2: 5.4; Apaf1 inhib: 40.2*; UBC13 inh: -8.9; SENP6 block: 6.8; SENP7 inh: 4.9; Apaf-1 inh conf: 44.5*; Rh110 quench: -4.0; Apaf1 inh interf: >100

Results for Cc1cc(C)c2sc(N(CCN(C)C)C(=O)CCS(=O)(=O)c3ccccc3)nc2c1 ?
SENP8 block-1: 5.2; SENP8 block-2: 0.0; Apaf1 inhib: 52.5*; UBC13 inh: -1.3; SENP6 block: 12.5; SENP7 inh: 4.6; Apaf-1 inh conf: 7.5; Rh110 quench: 6.8

Results for CCOC(=O)c1c(-c2ccccc2)oc2ccc(OC(C)C(=O)O)cc12 (stereo not drawn) ?
SENP8 block-1: -438.6; SENP8 block-2: 5.0; Apaf1 inhib: -0.6; UBC13 inh: 14.6; SENP6 block: -11.6; SENP7 inh: 4.9

Results for COc1ccc(NC(=O)c2c[nH]n3c(=O)cc(C4CCN(C(=O)OC(C)(C)C)CC4)nc23)cc1Cl ?
SENP8 block-1: -55.0; SENP8 block-2: 3.7; Apaf1 inhib: 41.7*; UBC13 inh: -51.1; SENP6 block: -4.9; SENP7 inh: -11.1; Apaf-1 inh conf: 30.5; Rh110 quench: 8.3

What do the screens show for `Cc1ccc(-n2nc(C)c3c2OC(N)=C(C#N)C3c2ccoc2)cc1` (stereo not drawn)?
SENP8 block-1: -2.3; SENP8 block-2: 15.9; Apaf1 inhib: 81.0*; UBC13 inh: -22.2; SENP6 block: 23.1; SENP7 inh: 5.3; Apaf-1 inh conf: 17.0; Rh110 quench: 2.7

What do the screens show for `CC(C)C1C(=O)N(Cc2cn(Cc3ccco3)nn2)CCS(=O)(=O)N1Cc1ccc(-c2ccc(F)cc2)cc1` (stereo not drawn)?
SENP8 block-1: 11.8

How did CCCCCc1cc(=O)oc2c(C(CCN3CCCC(C)C3)c3ccc(N(C)C)cc3)c(OC)cc(OC)c12 (stereo not drawn) do in these assays?
SENP8 block-1: -82.1; SENP8 block-2: -13.4; Apaf1 inhib: 68.0*; UBC13 inh: 8.7; SENP6 block: -8.2; SENP7 inh: 2.8; Apaf-1 inh conf: 38.2; Rh110 quench: 10.1

Results for CN(C)c1ccc(/C=N/NC(=O)c2ccc3c(c2)OCO3)cc1 ?
SENP8 block-1: -294.3; SENP8 block-2: 31.5; Apaf1 inhib: -0.5; UBC13 inh: 1.0; SENP6 block: 41.0; SENP7 inh: 47.7

What do the screens show for `CCOC(=O)C1(C)CCCN1C(=O)c1cc(F)ccc1C` (stereo not drawn)?
SENP8 block-1: 20.6

What do the screens show for `CC(C)c1ccc(NC(=O)[C@H](NC(=O)[C@@H]2Cc3ccccc3CN2)c2ccccc2)cc1`?
SENP8 block-1: 8.3; SENP8 block-2: -3.8; Apaf1 inhib: 18.2; UBC13 inh: 9.3; SENP6 block: -10.5; SENP7 inh: 3.8

What do the screens show for `Cn1c(Cc2ccccc2)n[nH]c1=S`?
SENP8 block-1: 11.0; SENP8 block-2: -4.3; Apaf1 inhib: 41.5*; UBC13 inh: 8.8; SENP6 block: -14.3; SENP7 inh: 6.3; Apaf-1 inh conf: 2.2; Rh110 quench: 2.5

How did CC/C(=N/Nc1cccc(C)c1)c1cnnc(SC)n1 do in these assays?
SENP8 block-1: 34.7; SENP8 block-2: 6.5; Apaf1 inhib: 63.2*; UBC13 inh: -10.6; SENP6 block: 19.6; SENP7 inh: 8.1; Apaf-1 inh conf: 13.3; Rh110 quench: 5.0

Results for O=C(/C=C/c1ccccc1O)c1ccccc1 ?
SENP8 block-1: -0.7

How did COC(=O)c1ccc2nc(-c3ccc(Cl)cc3)c(Cc3ccsc3)n2c1 do in these assays?
SENP8 block-1: -400.8

Results for Cc1cc(C)n(-c2nc3ccccc3s2)n1 ?
SENP8 block-1: 4.7; SENP8 block-2: 38.9; Apaf1 inhib: -7.1; UBC13 inh: 3.6; SENP6 block: -3.4; SENP7 inh: 42.2
